Compound activity: PubChem BioAssay, several laboratories
HGIII-sPLA2 inh – Inhibits HGIII-sPLA2 liposome hydrolysis, primary screen | Q9NZ20 | AID 743126 | inhibition, % at 12.2 µM | 370,000 tested, 0.56% active | QFRET BODIPY PC-A2 liposome hydrolysis, fluorescence;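 active = inhibition above mean plus 3 SD of compounds lying within the high and low control bounds, cut at about 19% in these data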;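 note: 0% = median of test compound wells and 100% = no enzyme DMSO wells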
MsrA act – bovine methionine sulfoxide reductase A activation | purified bovine MsrA, absorbance read-out | activation, % at 10.6 µM | 360,000 tested, 0.3% active; in the data active = activation above about 7.5%;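 note: 0% = vehicle and 100% = reference activator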
ARFGAP1 inhibitor – inhibitors of rat ARFGAP1 | Arfgap1-stimulated ARF1 GTP hydrolysis, GDP FP detection | 360,000 tested, 0.26% active | inhibition, % at 16.5 µM | AID 651572 | Q62848;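 active = inhibition above a per-plate limit, mean inhibition of low control wells plus 3 SD, cut at about 25% in these data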;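 note: 0% = DMSO wells with enzyme and 100% = wells lacking Arfgap1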
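System: truncated rat Arfgap1 GAP domain / Medium: HEPES-based buffer, pH 7.5 / Also added: N-terminally truncated human ARF1-GTP substrate / Incubation: enzyme reaction 120 min at 25 °C after 20 min preincubation / Measured by: FP of antibody-bound GDP Alexa 633 tracer, ex 620/em 688 nm / Replicates: singlicate, each compound tested once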
Rev-erbA mod – modulators of human Rev-erb alpha DNA binding; P20393; Rev-erbα–FITC-DNA binding, fluorescence polarization, 90 min; activity, % at 10 µM; 370,000 tested, 0.79% active; AID 1259318;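 active = activity above about 14%, limit read from the data; passing the limit was not always enough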;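 note: 0% = DMSO wells with 35 nM protein and 100% = DMSO wells with 750 nM protein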
Target sequence (P20393 whole entry, looked up): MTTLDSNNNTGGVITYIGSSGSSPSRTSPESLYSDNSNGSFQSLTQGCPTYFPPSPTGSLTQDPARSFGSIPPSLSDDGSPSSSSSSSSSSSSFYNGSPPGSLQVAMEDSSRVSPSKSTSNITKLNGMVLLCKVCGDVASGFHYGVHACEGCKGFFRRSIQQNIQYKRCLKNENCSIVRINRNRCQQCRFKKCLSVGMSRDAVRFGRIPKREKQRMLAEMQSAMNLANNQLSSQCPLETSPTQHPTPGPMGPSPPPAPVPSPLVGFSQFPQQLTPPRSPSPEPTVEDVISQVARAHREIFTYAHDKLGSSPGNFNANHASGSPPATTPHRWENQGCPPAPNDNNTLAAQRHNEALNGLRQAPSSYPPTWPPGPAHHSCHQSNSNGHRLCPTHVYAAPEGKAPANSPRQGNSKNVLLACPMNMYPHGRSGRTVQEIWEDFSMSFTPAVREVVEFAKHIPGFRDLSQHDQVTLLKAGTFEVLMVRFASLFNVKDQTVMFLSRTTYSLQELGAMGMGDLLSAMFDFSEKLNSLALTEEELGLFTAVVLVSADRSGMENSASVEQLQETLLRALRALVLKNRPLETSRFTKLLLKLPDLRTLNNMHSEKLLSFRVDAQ
ASAP1 inh – inhibitors of human ASAP1 ArfGAP activity; inhibition, % at 16.5 µM; Q9ULH1; 360,000 tested, 0.19% active; ASAP1-stimulated ARF1 GTP hydrolysis, GDP FP detection; in the data active = inhibition above about 25%;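 note: 0% = vehicle with enzyme and substrate and 100% = no enzyme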
MsrA inh – bovine MsrA inhibition | purified bovine MsrA, absorbance read-out | inhibition, % at 15.5 µM | 360,000 tested, 0.75% active | AID 651718;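 note: 0% = vehicle wells with enzyme and 100% = reference inhibitor wells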
MsrA conf – confirmation of bovine MsrA inhibitors | shares compounds with MsrA inh | inhibition, % at 15.5 µM | 2,300 tested, 41% active | AID 651822 | purified bovine MsrA, absorbance read-out;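 note: coupled to thioredoxin reductase with NADPH and selenocystamine and DMSO as substrate; 0% = vehicle only and 100% = full effect of reference inhibitor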
* marks the source's active call; other numbers are inactive results; . = not tested or not shown. In the library only some 2.7% were active in any assay of this set; here they are far more common. Cut-off read from the data, not from the text of the source, unless noted: active = inhibition above about 4.5%; inactive = the rest.

SMILES	HGIII-sPLA2 inh	MsrA act	ARFGAP1 inhibitor	Rev-erbA mod	ASAP1 inh	MsrA inh	MsrA conf
C=C(C)C#CCNCc1ccccc1	10	.	.	-4	.	.	.
C=CCOCCN(C)C1=NS(=O)(=O)c2cc([N+](=O)[O-])ccc21	0	1	-10	1	11	14*	7.2*
CCN1C(=O)[C@H]2[C@@H](c3ccc(C(F)(F)F)cc3)N[C@]3(CCCN(Cc4ccco4)C3=O)[C@H]2C1=O	2	-6	-4	0	1	-1	.
CC(=O)N1CCc2c1cccc2S(=O)(=O)NC(CC(C)C)C(=O)Nc1ccccc1C (centres undefined)	0	.	.	1	.	.	.
Cc1ccc(S(=O)(=O)c2c(N)n(NC(=O)c3ccco3)c3nc4ccccc4nc23)cc1	-11	0	-3	-2	-10	4.8*	2
O=C(N[C@H](Cc1ccccc1)C(=O)N1CCN(C(=O)N2CCCCC2)CC1)[C@H]1O[C@@H](n2ccc(=O)[nH]c2=O)[C@H](O)[C@@H]1O	5	.	2	-4	-1	-1	.
O=C(/C=C/c1cccs1)Nc1nccs1	4	-6	1	-4	11	6.4*	7.2*
Cc1ccc(/C=C/C(=O)Nc2nccs2)o1	3	-5	0	1	-6	5.5*	7.8*
CC(Sc1ncc(C(F)(F)F)cc1Cl)C(=O)NC(N)=O (centres undefined)	-2	-4	-3	0	-5	19*	15*
Nc1ccc(-c2nc3ccc(N)cc3[nH]2)cc1	3	-3	4	0	-4	5.5*	4
C[C@@H]1CN([C@H](C)CO)C(=O)CCCn2cc(nn2)CO[C@H]1CN(C)C(=O)Nc1cccc(C(F)(F)F)c1	4	0	-11	4	-5	0	.
CC(C)c1ccc(C(=O)N2CCCC(c3cc(C(=O)Nc4ccc5c(c4)OCO5)no3)C2)cc1 (centres undefined)	6	0	11	1	-5	-1	.
CC(NC(=O)C1CC(=O)N(c2ccc3c(c2)OCCO3)C1)c1ccccc1 (centres undefined)	2	-6	-6	-6	-2	0	.
COC(=O)c1ccc(OCC(=O)c2ccc(O)cc2O)cc1	-14	-4	5	-3	-2	5.0*	3
O=c1[nH]ncc(N/N=C\c2ccc(O)cc2O)c1Cl	0	-4	12	7	4	6.5*	6.2*
Cc1cc(/C=C(/C#N)C(=O)O)c(C)n1-c1cccc2ccccc12	-9	-3	-2	-1	-2	5.7*	4.9*
COc1ccc(C(=O)N/C(=C/c2cccs2)c2nc3ccccc3[nH]2)cc1OC	-2	-5	-2	0	-1	5.3*	4
CC1CCN(N=Nc2nc3c([nH]2)c(=O)n(C)c(=O)n3C)CC1	0	1	-1	6	-14	7.8*	5.5*
COCCNC(=S)N/N=C/c1ccc(N2CCOCC2)cc1	10	-6	-3	2	7	8.1*	5.9*
Cc1cc(/C=C(\C#N)C(=O)Nc2ccccc2)c(C)n1-c1ccc(C(=O)O)cc1	2	-6	6	-3	11	1	.
COc1cc([N+](=O)[O-])cc(/C=N/NC(=O)c2ccc(C)nc2)c1O	-6	-1	4	11	11	2	.
COC(CNC(=O)[C@H](Cc1c[nH]c2ccccc12)NC1(C(=O)NC2CCCCC2)CCCCC1)OC	-54	.	.	-3	.	.	.
O=S(=O)(N/N=C\c1ccc(-c2ccccc2Cl)o1)c1ccccc1	-11	-4	-9	2	4	4.9*	3
COC(=O)c1cn(-c2ccc(-c3noc4c3C(=O)N(CC(=O)N3CCOCC3)CC4)cc2)nn1	-2	.	.	-6	.	.	.
CC(=O)N(CC(=O)O)c1ccccc1	4	-2	-3	2	-19	-1	.
SMILES	HGIII-sPLA2 inh	MsrA act	ARFGAP1 inhibitor	Rev-erbA mod	ASAP1 inh	MsrA inh	MsrA conf
O=C(O)CNC(=O)CC1S/C(=N/N=C/c2ccccc2O)NC1=O (centres undefined)	5	-7	4	3	-1	7.5*	4
Cc1c(NC(=O)NC(=O)c2ccc(F)cc2)c(=O)n(-c2ccccc2)n1C	5	-3	-10	-1	-2	0	.
CCN(CC)c1ccc(C=Nc2cccnc2Cl)c(O)c1	4	-5	-4	4	5	5.5*	6.6*
Cc1ccccc1N1CCN(C(=O)COc2cc(=O)n(C)c3ccccc23)CC1	7	.	.	-1	.	.	.
COc1ccccc1N1CCN(/N=C/c2cccc(OC)c2OC)CC1	4	-6	6	2	10	-2	.
CCC[C@@H](/C=C/C(=O)OC(C)(C)C)Sc1ccc(C(C)(C)C)cc1	19	.	.	4	.	.	.
Cc1ccccc1CNC(=O)c1ccc2nc([C@@H]3O[C@H](CO)[C@H](O)[C@H](O)[C@H]3O)[nH]c2c1	16	0	-1	3	-6	0	.
O=C1OC(c2ccc(O)cc2)(c2ccc(O)cc2)c2ccccc21	-43	3	19	-5	1	0	.
Cc1cc(NC(=O)CSc2c3c(nc4ccccc24)CCC3)no1	-2	-9	-4	5	-4	-1	.
CCOC(=O)c1c(NC(=O)C(=O)N/N=C/c2ccc(O)c(OC)c2)sc2c1CCCCC2	3	-1	3	0	1	5.0*	3
O=C(O)CC1S/C(=N/N=C/c2ccc(-c3ccc(Cl)cc3[N+](=O)[O-])o2)NC1=O (centres undefined)	-8	-4	3	1	-7	4.9*	5.8*
O=C(NCc1ccccc1)/C(=C\c1ccc(O)cc1)NC(=O)c1ccco1	-1	-5	8	2	-2	4.8*	1
CCN(CC)S(=O)(=O)c1nnc(NC(=O)c2ccco2)s1	-3	-3	2	-4	-7	6.6*	3
COC(=O)[C@]12C[C@H](CC(=O)N3CCC(c4ccccc4)CC3)C(=O)N(Cc3cccc4ccccc34)C1=C[C@H](C(C)C)O[C@@H]2C1CC1	-7	.	.	-7	.	.	.
C=CCc1c(C)nc(C)nc1N/N=C/c1ccccc1	-3	-3	4	-3	10	4.7*	4.8*
CN(C)c1ccc(/C=N/NC(=O)c2ccc3c(c2)OCO3)cc1	5	-5	2	2	-9	6.9*	5.5*
COC(=O)C1=C(C)NC(=S)N(C(C)=O)C1c1ccc(OC)c(OC)c1 (centres undefined)	14	-5	-7	2	7	4.7*	3
C=CCN1C(=O)[C@H](CC(=O)NCC23CC4CC(CC(C4)C2)C3)[C@@]2(C(=O)OCC)CCCC=C12	8	.	.	-4	.	.	.
CCOC(=O)NC(NCC(O)c1ccccc1)(C(F)(F)F)C(F)(F)F (centres undefined)	6	-4	3	-1	4	-1	.
c1ccc2c(c1)CCCN2c1nc2ccccc2n2cnnc12	-1	-12	12	-3	12	12*	12*
Cc1ccc(NC(=O)CSc2ccc(-c3ccccn3)nn2)cc1	-1	-2	9	-3	-9	0	.
CCn1c(/C=C/Nc2ccccc2)[n+](CC)c2cc(Cl)c(Cl)cc21	12	-4	-2	3	4	0	.
Cn1cnnc1Sc1ccc(/C=C/C(=O)c2ccc(O)cc2)cc1[N+](=O)[O-]	5	-12	-10	-2	7	5.7*	3
COc1ccc(N2CCN(CCCNC(=O)Cc3ccc(C(F)(F)F)cc3)CC2)cc1	11	.	.	-4	.	.	.
